In brackets after ≈: the same amount, converted by molar mass.
Legend:
Assay type in all cases: functional
Pseudomonas aeruginosa [1] = assay: Antimicrobial activity against Pseudomonas aeruginosa isolate 9 obtained from cystic fibrosis patients after 16 to 20 hrs by broth microdilution method in presence of 120 uM carbonyl cyanide m-chlorophenyl-hydrazone
In short: (§1)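 CLSI broth microdilution in Mueller-Hinton broth with serial antibiotic dilutions. CCCP was added from a 10 mM DMSO stock to 120 μM final, then the bacterial culture was added as inoculum (about 10^4 cells from OD600 0.5 starter cultures). MIC was the lowest concentration preventing growth after 16 to 20 h at 37°C, run in triplicate.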

Pseudomonas aeruginosa [2] = assay: Antimicrobial activity against Pseudomonas aeruginosa isolate 15 obtained from cystic fibrosis patients after 16 to 20 hrs by broth microdilution method
In short: (§2)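 CLSI broth microdilution: 2-fold serial antibiotic dilutions in Mueller-Hinton broth, inoculated with about 10^4 cells per 100 μl from starter cultures grown to OD600 0.5. MIC is the lowest concentration preventing growth after 16-20 h at 37°C. Triplicate.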

Pseudomonas aeruginosa [3] = assay: Antimicrobial activity against Pseudomonas aeruginosa PAO1 after 16 to 20 hrs by broth microdilution method in presence of 120 uM carbonyl cyanide m-chlorophenyl-hydrazone
In short: (§3)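 CLSI broth microdilution in Mueller-Hinton broth with CCCP added from a 10 mM DMSO stock to 120 μM final, alongside 2-fold serial antibiotic dilutions. Inoculum from starter cultures grown to OD600 0.5. MIC is the lowest concentration preventing growth after 16-20 h at 37°C. Triplicate.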

Pseudomonas aeruginosa [4] = assay: Antimicrobial activity against ampD, ampDh2, ampDh3 and ampG deficient Pseudomonas aeruginosa PAO1 harboring pZY0901 conferring resistance to gentamycin after 16 to 20 hrs by broth microdilution method
In short: (§4)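 CLSI broth microdilution in Mueller-Hinton broth, serial 2-fold antibiotic dilutions. Inoculum about 10^4 cells per well, taken from starter cultures grown to OD600 0.5. MIC was the lowest antibiotic concentration preventing growth after 16 to 20 h at 37°C. Each MIC was determined in triplicate.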

Pseudomonas aeruginosa [5] = assay: Antimicrobial activity against Pseudomonas aeruginosa PAK after 16 to 20 hrs by broth microdilution method in presence of 120 uM carbonyl cyanide m-chlorophenyl-hydrazone; in short: as §3
Pseudomonas aeruginosa [6] = assay: Antimicrobial activity against Pseudomonas aeruginosa PAK after 16 to 20 hrs by broth microdilution method; in short: as §2
Pseudomonas aeruginosa [7] = assay: Antimicrobial activity against ampD, ampDh2, ampDh3 and ampGh1 deficient Pseudomonas aeruginosa PAO1 after 16 to 20 hrs by broth microdilution method in presence of 120 uM carbonyl cyanide m-chlorophenyl-hydrazone; in short: as §1
Pseudomonas aeruginosa [8] = assay: Antimicrobial activity against ampGh1 deficient Pseudomonas aeruginosa PAO1 after 16 to 20 hrs by broth microdilution method; in short: as §4
Pseudomonas aeruginosa [9] = assay: Antimicrobial activity against Pseudomonas aeruginosa isolate 17 obtained from cystic fibrosis patients after 16 to 20 hrs by broth microdilution method; in short: as §4
Pseudomonas aeruginosa [10] = assay: Antimicrobial activity against ampG, ampGh1 deficient Pseudomonas aeruginosa PAK after 16 to 20 hrs by broth microdilution method in presence of 120 uM carbonyl cyanide m-chlorophenyl-hydrazone; in short: as §1
Pseudomonas aeruginosa [11] = assay: Antimicrobial activity against Pseudomonas aeruginosa isolate 11 obtained from cystic fibrosis patients after 16 to 20 hrs by broth microdilution method in presence of 120 uM carbonyl cyanide m-chlorophenyl-hydrazone; in short: as §3
Pseudomonas aeruginosa [12] = assay: Antimicrobial activity against Pseudomonas aeruginosa isolate 13 obtained from cystic fibrosis patients after 16 to 20 hrs by broth microdilution method in presence of 120 uM carbonyl cyanide m-chlorophenyl-hydrazone; in short: as §3
Pseudomonas aeruginosa [13] = assay: Antimicrobial activity against Pseudomonas aeruginosa isolate 8 obtained from cystic fibrosis patients after 16 to 20 hrs by broth microdilution method in presence of 120 uM carbonyl cyanide m-chlorophenyl-hydrazone; in short: as §1
Pseudomonas aeruginosa [14] = assay: Antimicrobial activity against Pseudomonas aeruginosa isolate 12 obtained from cystic fibrosis patients after 16 to 20 hrs by broth microdilution method; in short: as §2
Pseudomonas aeruginosa [15] = assay: Antimicrobial activity against ampG deficient Pseudomonas aeruginosa PAO1 harboring pUCP24 conferring resistance to gentamycin after 16 to 20 hrs by broth microdilution method; in short: as §4
Escherichia coli [16] = assay: Antimicrobial activity against tetracycline resistant Escherichia coli SNO301-1 harboring pEC1C carrying ampC, ampR from Enterobacter cloacae after 16 to 20 hrs by broth microdilution method
In short: (§5)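 CLSI broth microdilution: serial 2-fold β-lactam dilutions in Mueller-Hinton broth, inoculum about 10^4 cells from starter cultures at OD600 0.5; MIC read as lowest concentration preventing growth after 16 to 20 h at 37°C; triplicate determinations.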

Pseudomonas aeruginosa [17] = assay: Antimicrobial activity against ampGh1 deficient Pseudomonas aeruginosa PAK after 16 to 20 hrs by broth microdilution method in presence of 120 uM carbonyl cyanide m-chlorophenyl-hydrazone; in short: as §1
Pseudomonas aeruginosa [18] = assay: Antimicrobial activity against Pseudomonas aeruginosa isolate 5 obtained from cystic fibrosis patients after 16 to 20 hrs by broth microdilution method; in short: as §4
Pseudomonas aeruginosa [19] = assay: Antimicrobial activity against Pseudomonas aeruginosa isolate 7 obtained from cystic fibrosis patients after 16 to 20 hrs by broth microdilution method in presence of 120 uM carbonyl cyanide m-chlorophenyl-hydrazone; in short: as §1
Pseudomonas aeruginosa [20] = assay: Antimicrobial activity against Pseudomonas aeruginosa isolate 14 obtained from cystic fibrosis patients after 16 to 20 hrs by broth microdilution method; in short: as §2
Pseudomonas aeruginosa [21] = assay: Antimicrobial activity against ampG deficient Pseudomonas aeruginosa PAK harboring pUCP24 conferring resistance to gentamycin after 16 to 20 hrs by broth microdilution method in presence of 120 uM carbonyl cyanide m-chlorophenyl-hydrazone; in short: as §1
Escherichia coli [22] = assay: Antimicrobial activity against gentamycin resistant Escherichia coli SNO301-1 harboring pEC1C carrying ampC, ampR from Enterobacter cloacae after 16 to 20 hrs by broth microdilution method; in short: as §5
Pseudomonas aeruginosa [23] = assay: Antimicrobial activity against ampG deficient Pseudomonas aeruginosa PAK harboring pUCP24 conferring resistance to gentamycin after 16 to 20 hrs by broth microdilution method; in short: as §4
Pseudomonas aeruginosa [24] = assay: Antimicrobial activity against ampGh1 deficient Pseudomonas aeruginosa PAO1 after 16 to 20 hrs by broth microdilution method in presence of 120 uM carbonyl cyanide m-chlorophenyl-hydrazone
In short: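 Serial 2-fold dilutions of β-lactam in Mueller-Hinton broth with CCCP added from a 10 mM DMSO stock to 120 μM final; inoculum about 10^4 cells from cultures grown to OD600 0.5; MIC taken as lowest concentration preventing growth after 16 to 20 h at 37°C; triplicate.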

Pseudomonas aeruginosa [25] = assay: Antimicrobial activity against ampG, ampGh1 deficient Pseudomonas aeruginosa PAO1 after 16 to 20 hrs by broth microdilution method in presence of 120 uM carbonyl cyanide m-chlorophenyl-hydrazone; in short: as §1
Pseudomonas aeruginosa [26] = assay: Antimicrobial activity against Pseudomonas aeruginosa isolate 3 obtained from cystic fibrosis patients after 16 to 20 hrs by broth microdilution method; in short: as §4
Pseudomonas aeruginosa [27] = assay: Antimicrobial activity against Pseudomonas aeruginosa isolate 10 obtained from cystic fibrosis patients after 16 to 20 hrs by broth microdilution method; in short: as §2
Pseudomonas aeruginosa [28] = assay: Antimicrobial activity against Pseudomonas aeruginosa isolate 1 obtained from cystic fibrosis patients after 16 to 20 hrs by broth microdilution method in presence of 120 uM carbonyl cyanide m-chlorophenyl-hydrazone; in short: as §3
Pseudomonas aeruginosa [29] = assay: Antimicrobial activity against ampG deficient Pseudomonas aeruginosa PAK harboring pZY0901 conferring resistance to gentamycin after 16 to 20 hrs by broth microdilution method in presence of 120 uM carbonyl cyanide m-chlorophenyl-hydrazone; in short: as §1
Pseudomonas aeruginosa [30] = assay: Antimicrobial activity against ampG, ampGh1 deficient Pseudomonas aeruginosa PAO1 after 16 to 20 hrs by broth microdilution method; in short: as §4
Pseudomonas aeruginosa [31] = assay: Antimicrobial activity against Pseudomonas aeruginosa isolate 6 obtained from cystic fibrosis patients after 16 to 20 hrs by broth microdilution method; in short: as §4

CC1(C)S[C@@H]2[C@H](NC(=O)[C@H](N)c3ccccc3)C(=O)N2[C@H]1C(=O)O [AMPICILLIN]
MIC (Pseudomonas aeruginosa [1]): 8 µg/mL
MIC (Pseudomonas aeruginosa [2]): > 1020 µg/mL
MIC (Pseudomonas aeruginosa [3]): 128 µg/mL
MIC (Pseudomonas aeruginosa [4]): 1020 µg/mL (≈ 2930 µM)
MIC (Pseudomonas aeruginosa [5]): 256 µg/mL
MIC (Pseudomonas aeruginosa [6]): 512 µg/mL (≈ 1470 µM)
MIC (Pseudomonas aeruginosa [7]): 64 µg/mL
MIC (Pseudomonas aeruginosa [8]): 256 µg/mL (≈ 733 µM)
MIC (Pseudomonas aeruginosa [9]): 512 µg/mL (≈ 1470 µM)
MIC (Pseudomonas aeruginosa [10]): 32 µg/mL
MIC (Pseudomonas aeruginosa [11]): 8 µg/mL
MIC (Pseudomonas aeruginosa [12]): 8 µg/mL
MIC (Pseudomonas aeruginosa [13]): 8 µg/mL
MIC (Pseudomonas aeruginosa [14]): > 1020 µg/mL
MIC (Pseudomonas aeruginosa [15]): 32 µg/mL (≈ 91.6 µM)
MIC (Escherichia coli [16]): 16 µg/mL (≈ 45.8 µM)
MIC (Pseudomonas aeruginosa [17]): 256 µg/mL
MIC (Pseudomonas aeruginosa [18]): 512 µg/mL (≈ 1470 µM)
MIC (Pseudomonas aeruginosa [19]): 8 µg/mL
MIC (Pseudomonas aeruginosa [20]): 512 µg/mL (≈ 1470 µM)
MIC (Pseudomonas aeruginosa [21]): 32 µg/mL
MIC (Escherichia coli [22]): 1020 µg/mL (≈ 2930 µM)
MIC (Pseudomonas aeruginosa [23]): 32 µg/mL (≈ 91.6 µM)
MIC (Pseudomonas aeruginosa [24]): 256 µg/mL
MIC (Pseudomonas aeruginosa [25]): 32 µg/mL
MIC (Pseudomonas aeruginosa [26]): 64 µg/mL (≈ 183 µM)
MIC (Pseudomonas aeruginosa [27]): > 1020 µg/mL
MIC (Pseudomonas aeruginosa [28]): 512 µg/mL
MIC (Pseudomonas aeruginosa [29]): 32 µg/mL
MIC (Pseudomonas aeruginosa [30]): 32 µg/mL (≈ 91.6 µM)
MIC (Pseudomonas aeruginosa [31]): > 1020 µg/mL

— ChEMBL document CHEMBL1687785, “ampG gene of Pseudomonas aeruginosa and its role in β-lactamase expression” (2010)
